Measurements: PubChem BioAssay AID624431 (The Scripps Research Institute Molecular Screening Center, 2012)
This is one part of the list. Activity calls are given as the source filed them.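 The calls were made as follows: active = mean inhibition over triplicates exceeds the hit threshold derived for the earlier primary screening run (cut at about 25% in these data); inactive = the rest.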

What follows are compounds tested against Arf-GAP with SH3 domain, ANK repeat and PH domain-containing protein 1 (Homo sapiens) (UniProt Q9ULH1) (assay: blockers of ASAP1-stimulated Arf1 GTP hydrolysis – biochemical, fluorescence polarization, human, triplicate, confirmation (AID 624431)). Settings: ASAP1-stimulated Arf1 GTPase, GDP fluorescence polarization; at 16.5 µM; stronger effect = higher value.
Arf-GAP with SH3 domain, ANK repeat and PH domain-containing protein 1 (Homo sapiens), sequence (Q9ULH1 325-724 limits assumed): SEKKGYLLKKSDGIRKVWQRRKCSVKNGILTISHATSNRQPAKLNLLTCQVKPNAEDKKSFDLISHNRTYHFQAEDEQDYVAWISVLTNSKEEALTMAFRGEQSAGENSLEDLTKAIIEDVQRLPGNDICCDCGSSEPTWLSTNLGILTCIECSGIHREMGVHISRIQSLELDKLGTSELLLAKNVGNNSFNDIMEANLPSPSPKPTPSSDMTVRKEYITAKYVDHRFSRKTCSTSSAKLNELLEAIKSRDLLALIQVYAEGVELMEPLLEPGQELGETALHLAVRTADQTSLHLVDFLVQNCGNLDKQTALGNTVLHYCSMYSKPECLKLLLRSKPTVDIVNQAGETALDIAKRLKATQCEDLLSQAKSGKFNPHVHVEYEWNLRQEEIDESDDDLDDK
How it was run: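 Detection: Fluorescence polarization, free GDP displacing antibody-bound GDP Alexa 633 tracer | System: ASAP1 GAP domain protein (residues 325-724) | Schedule: 20-min ASAP1–compound and 120-min Arf1-GTP steps at 25 °C, 60-min tracer | Benchmarks: Wells without ASAP1 as full-inhibition reference control | Read-out: % inhibition versus wells lacking ASAP1 | Compound dosing: 16.5 µM single dose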

Compound | inhibition
c1ccc(-c2cc(-c3nnc4sc(-c5ccccn5)nn34)[nH]n2)cc1 | 33% (active)
CC(=O)Nc1cc(-c2ccc(N3CCN(C)CC3)cc2)cn2c(-c3cccc(C(=O)N(C)C)c3)cnc12 | 69.3% (active)
CCN(CC)c1ccc2cc(C(N)=O)/c(=N\NC(=O)c3ccncc3)oc2c1 | 87.2% (active)
C=CCNc1nc(N)c(C(=C(C#N)C#N)c2ccccc2)s1 | 13.1% (inactive)
CCN1CCN(CCNC(=O)c2ccc3c(c2)NC(=O)/C(=C\c2ccc(OC)c(OC)c2)S3)CC1 | 94% (active)
COc1ccc(-n2nnnc2SCC(=O)c2ccc(OC)c(OC)c2)cc1 | 30.7% (active)
Cc1cccc(-n2ncc(Cl)c(Cl)c2=O)c1 | -3.51% (inactive)
COc1ccc(/C=N/Nc2ncnc3sc4c(c23)CCCC4)cc1O | 26.2% (active)
CC(=O)Nc1cc(-c2ccc(N3CCN(C)CC3)cc2)cn2c(-c3ccc(F)cc3)cnc12 | 40.5% (active)
CCOC(=O)c1ccc(Nc2cc3ccccc3c(=O)[nH]2)cc1 | 9.9% (inactive)
CC(=O)N(C1=C(Cl)C(=O)c2ccccc2C1=O)c1ccc(C(=O)O)cc1 | 22.3% (inactive)
OCCNc1nc(Nc2ccc(Cl)c(Cl)c2)nc2ccccc12 | 26.6% (active)
COC(=O)c1ccc(NCC(=O)c2ccccc2)cc1 | -2.85% (inactive)
Cc1ccc2nc(SCC(=O)N3CC(C)OC(C)C3)nc(=O)n2c1 (stereo unspecified) | 54.1% (active)
COc1cc(/C=N/Nc2nn3cnnc3c3ccccc23)cc(OC)c1OC | 39% (active)
C=CCC[C@@H](CCCCC)OC(=O)/C=C/[C@@H](O)[C@H](O)C[C@H](O)CC=C | 1.35% (inactive)
